In brackets after ≈: the same amount, converted by molar mass.
How the values were obtained:
[1] = system: Staphylococcus aureus; assay: Antibacterial activity against Staphylococcus aureus ATCC 29213 assessed as bacterial growth inhibition incubated for 18 to 24 hrs by broth microdilution method; format: functional; settings: time 18-24 hrs
How it was run: (§1)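 CLSI broth microdilution. Overnight starter cultures (single colony, MHBII, 37 °C, shaking 18–24 h) were diluted by OD600 to 10^6 CFU/mL in MHBII. Two-fold dilutions from […] were made from 10 mg/mL DMSO stocks, then incubated 37 °C for 18-24 h. The MIC was the lowest concentration with no visible growth. Three independent runs, duplicate samples.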

[2] = system: Acinetobacter baumannii; assay: Antibacterial activity against Acinetobacter baumannii BAA-1605 assessed as bacterial growth inhibition incubated for 18 to 24 hrs by broth microdilution method; format: functional; settings: time 18-24 hrs; how it was run: as §1
[3] = system: Pseudomonas aeruginosa; assay: Antibacterial activity against Pseudomonas aeruginosa ATCC 27853 assessed as bacterial growth inhibition incubated for 18 to 24 hrs by broth microdilution method; format: functional; settings: time 18-24 hrs; how it was run: as §1
[4] = system: Escherichia coli; assay: Antibacterial activity against Escherichia coli ATCC 25922 assessed as bacterial growth inhibition incubated for 18 to 24 hrs by broth microdilution method; format: functional; settings: time 18-24 hrs; how it was run: as §1
[5] = system: Klebsiella pneumoniae; assay: Antibacterial activity against Klebsiella pneumoniae BAA 1705 assessed as bacterial growth inhibition incubated for 18 to 24 hrs by broth microdilution method; format: functional; settings: time 18-24 hrs; how it was run: as §1
[6] = Selectivity ratio of CC50 for African green monkey Vero cells to MIC against Staphylococcus aureus ATCC 29213; format: toxicity, cell-based
[7] = system: Staphylococcus aureus; assay: Antibacterial activity against methicillin sensitive Staphylococcus aureus ATCC 29213 assessed as bacterial growth inhibition incubated for 18 to 24 hrs by broth microdilution method; format: functional; settings: time 18-24 hrs
How it was run: (§2)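 CLSI broth microdilution in MHBII; overnight starter cultures (single MHA colony, 37 °C, shaking) adjusted by OD600 to 10^6 CFU/mL. Compounds from DMSO stocks (10 mg/mL), two-fold series 64–0.5 mg/L. Incubation 37 °C, 18-24 h. MIC = lowest concentration with no visible growth. Three independent determinations, each in duplicate.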

[8] = system: Staphylococcus aureus; assay: Antibacterial activity against methicillin resistant Staphylococcus aureus NRS 119 assessed as bacterial growth inhibition incubated for 18 to 24 hrs by broth microdilution method; format: functional; settings: time 18-24 hrs; how it was run: as §2
[9] = system: Staphylococcus aureus; assay: Antibacterial activity against methicillin resistant Staphylococcus aureus NRS 129 assessed as bacterial growth inhibition incubated for 18 to 24 hrs by broth microdilution method; format: functional; settings: time 18-24 hrs; how it was run: as §2
[10] = system: Staphylococcus aureus; assay: Antibacterial activity against methicillin resistant Staphylococcus aureus NRS 186 assessed as bacterial growth inhibition incubated for 18 to 24 hrs by broth microdilution method; format: functional; settings: time 18-24 hrs; how it was run: as §2
[11] = system: Staphylococcus aureus; assay: Antibacterial activity against methicillin resistant Staphylococcus aureus NRS 191 assessed as bacterial growth inhibition incubated for 18 to 24 hrs by broth microdilution method; format: functional; settings: time 18-24 hrs; how it was run: as §2
[12] = system: Staphylococcus aureus; assay: Antibacterial activity against methicillin resistant Staphylococcus aureus NRS 192 assessed as bacterial growth inhibition incubated for 18 to 24 hrs by broth microdilution method; format: functional; settings: time 18-24 hrs; how it was run: as §2
[13] = system: Staphylococcus aureus; assay: Antibacterial activity against methicillin resistant Staphylococcus aureus NRS 193 assessed as bacterial growth inhibition incubated for 18 to 24 hrs by broth microdilution method; format: functional; settings: time 18-24 hrs; how it was run: as §2
[14] = system: Staphylococcus aureus; assay: Antibacterial activity against methicillin resistant Staphylococcus aureus NRS 194 assessed as bacterial growth inhibition incubated for 18 to 24 hrs by broth microdilution method; format: functional; settings: time 18-24 hrs; how it was run: as §2
[15] = system: Staphylococcus aureus; assay: Antibacterial activity against methicillin resistant Staphylococcus aureus NRS 198 assessed as bacterial growth inhibition incubated for 18 to 24 hrs by broth microdilution method; format: functional; settings: time 18-24 hrs; how it was run: as §2
[16] = system: Staphylococcus aureus; assay: Antibacterial activity against vancomycin resistant Staphylococcus aureus […] 4 assessed as bacterial growth inhibition incubated for 18 to 24 hrs by broth microdilution method; format: functional; settings: time 18-24 hrs; how it was run: as §2
[17] = system: Staphylococcus aureus; assay: Antibacterial activity against vancomycin resistant Staphylococcus aureus […] 12 assessed as bacterial growth inhibition incubated for 18 to 24 hrs by broth microdilution method; format: functional; settings: time 18-24 hrs; how it was run: as §2
[18] = system: Vero; assay: Cytotoxicity against African green monkey Vero cells assessed as cell viability incubated for 72 hrs by MTT assay; format: toxicity, cell-based; settings: chlorocebus sabaeus
How it was run: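 MTT assay on Vero cells, ~10^3 cells/well, 37 °C, 5% CO2. Compound was added at 24 h (100-12.5 μg/mL) for 72 h, then MTT for 4 h at 37 °C. Formazan was dissolved in DMSO and read at 540 nm. CC50 was the lowest concentration giving 50% viability loss. Doxorubicin positive control; triplicate.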

[19] = system: Staphylococcus aureus; assay: Synergistic antibacterial activity against Staphylococcus aureus ATCC 29213 assessed as bacterial growth inhibition incubated for 24 hrs in presence of (S)-8''-Bromo-1-ethyl-1'-methyl-2,12''-dioxo-12''H-dispiro[indoline-3,4'-pyrrolidine-2',6''-indolo[2,1-b]quinazoline]-3',3'-dicarbonitrile by checkerboard assay; format: functional
How it was run: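 Checkerboard in 96-well plates: two-fold serial dilutions, one agent along abscissa, partner antibiotic along ordinate. Wells received ~10⁵ CFU/mL S. aureus ATCC 29213 in MHBII. Incubation 37 °C, 24 h. ΣFIC = FIC A + FIC B, each FIC being combination MIC divided by MIC alone.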

[20] = system: Staphylococcus aureus; assay: Bactericidal activity against Staphylococcus aureus ATCC 29213 assessed as reduction in bacterial load at 10 times of MIC incubated for 24 hrs by time kill analysis; format: functional; set-up: scale not given: the % may be the effect or the level left
How it was run: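 Time-kill assay. ~10^6 CFU/mL in MHBII was exposed to 1X and 10X MIC, 37 °C with shaking for 24 h. Samples were taken at 0, 1, 6 and 24 h, serially diluted in PBS, plated on MHA and incubated 37 °C 18–20 h. Colonies were counted as CFU/mL survivors. Three repeats in duplicate; mean plotted.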

[21] = Staphylococcus aureus, ATCC 29213, read-out: MIC

SMILES	MIC [1, 21]	MIC [2]	MIC [3]	MIC [4]	MIC [5]	selectivity ratio [6]	MIC [7]	MIC [8]	MIC [9]	MIC [10]	MIC [11]	MIC [12]	MIC [13]	MIC [14]	MIC [15]	MIC [16]	MIC [17]	Activity [18]	MIC [19]	also measured
CCN1C(=O)[C@@]2(CN(C)C3(c4cc(Cl)ccc4-n4c3nc3ccccc3c4=O)C2(C#N)C#N)c2ccccc21 (stereo partly drawn)	0.125 µg/mL (≈ 0.235 µM)	> 64 µg/mL	> 64 µg/mL	> 64 µg/mL	> 64 µg/mL	> 80	0.25 µg/mL (≈ 0.469 µM)	0.125 µg/mL (≈ 0.235 µM)	0.25 µg/mL (≈ 0.469 µM)	0.125 µg/mL (≈ 0.235 µM)	0.063 µg/mL (≈ 0.118 µM)	0.25 µg/mL (≈ 0.469 µM)	0.25 µg/mL (≈ 0.469 µM)	0.5 µg/mL (≈ 0.938 µM)	0.25 µg/mL (≈ 0.469 µM)	0.25 µg/mL (≈ 0.469 µM)	0.25 µg/mL (≈ 0.469 µM)	Non-Toxic	–	–
CCN1C(=O)[C@@]2(CN(C)C3(c4cc(OC)ccc4-n4c3nc3ccccc3c4=O)C2(C#N)C#N)c2ccccc21 (stereo partly drawn)	0.125 µg/mL (≈ 0.236 µM)	> 64 µg/mL	> 64 µg/mL	> 64 µg/mL	> 64 µg/mL	> 80	0.5 µg/mL (≈ 0.946 µM)	0.25 µg/mL (≈ 0.473 µM)	0.25 µg/mL (≈ 0.473 µM)	0.5 µg/mL (≈ 0.946 µM)	0.25 µg/mL (≈ 0.473 µM)	0.5 µg/mL (≈ 0.946 µM)	0.5 µg/mL (≈ 0.946 µM)	0.5 µg/mL (≈ 0.946 µM)	0.5 µg/mL (≈ 0.946 µM)	0.5 µg/mL (≈ 0.946 µM)	8 µg/mL (≈ 15.1 µM)	Non-Toxic	–	–
C[C@H]1COc2c(N3CCN(C)CC3)c(F)cc3c(=O)c(C(=O)O)cn1c23 [LEVOFLOXACIN ANHYDROUS]	0.125 µg/mL (≈ 0.346 µM)	–	–	–	64 µg/mL (≈ 177 µM)	–	0.125 µg/mL (≈ 0.346 µM)	16 µg/mL (≈ 44.3 µM)	0.25 µg/mL (≈ 0.692 µM)	4 µg/mL (≈ 11.1 µM)	16 µg/mL (≈ 44.3 µM)	4 µg/mL (≈ 11.1 µM)	32 µg/mL (≈ 88.6 µM)	0.125 µg/mL (≈ 0.346 µM)	32 µg/mL (≈ 88.6 µM)	> 64 µg/mL	32 µg/mL (≈ 88.6 µM)	–	0.125 µg/mL	MIC [1]: 0.25 µg/mL (≈ 0.692 µM)
CN[C@H](CC(C)C)C(=O)N[C@H]1C(=O)N[C@@H](CC(N)=O)C(=O)N[C@H]2C(=O)N[C@H]3C(=O)N[C@H](C(=O)N[C@H](C(=O)O)c4cc(O)cc(O)c4-c4cc3ccc4O)[C@H](O)c3ccc(c(Cl)c3)Oc3cc2cc(c3O[C@@H]2O[C@H](CO)[C@@H](O)[C@H](O)[C@H]2O[C@H]2C[C@](C)(N)[C@H](O)[C@H](C)O2)Oc2ccc(cc2Cl)[C@H]1O [VANCOMYCIN]	–	–	–	–	–	–	–	–	–	–	–	–	–	–	–	> 64 µg/mL	> 64 µg/mL	–	–	Activity [20]: 100%
C[C@@H](O)[C@H]1C(=O)N2C(C(=O)O)=C(S[C@@H]3CN[C@H](C(=O)N(C)C)C3)[C@H](C)[C@H]12 [MEROPENEM]	0.063 µg/mL (≈ 0.164 µM)	–	–	–	–	–	0.125 µg/mL (≈ 0.326 µM)	64 µg/mL (≈ 167 µM)	4 µg/mL (≈ 10.4 µM)	8 µg/mL (≈ 20.9 µM)	64 µg/mL (≈ 167 µM)	8 µg/mL (≈ 20.9 µM)	64 µg/mL (≈ 167 µM)	1 µg/mL (≈ 2.61 µM)	64 µg/mL (≈ 167 µM)	64 µg/mL (≈ 167 µM)	8 µg/mL (≈ 20.9 µM)	–	0.63 µg/mL	–
CCN1C(=O)[C@]2(c3ccccc31)C(C(=O)NCC(=O)O)NC1(c3cc(Cl)ccc3-n3c1nc1ccccc1c3=O)C2(C#N)C#N (stereo partly drawn)	1 µg/mL (≈ 1.61 µM)	> 64 µg/mL	> 64 µg/mL	> 64 µg/mL	> 64 µg/mL	10	–	–	–	–	–	–	–	–	–	–	–	–	–	–

Source: ChEMBL document CHEMBL5329147, “Synthesis of tryptanthrin appended dispiropyrrolidine oxindoles and their antibacterial evaluation” (RSC Med Chem, 2023)
